Measurements published in ChEMBL document CHEMBL4325910, “Design and synthesis of rosiglitazone-ferulic acid-nitric oxide donor trihybrids for improving glucose tolerance” (Eur J Med Chem, 2019).
The source made the active and inactive calls. The calls are words filed in the database; no cut-off is given here.

What was measured:
hERG (KCNH2) [1] = target: T1, hERG (KCNH2) (Homo sapiens, UniProt Q12809); experiment: Inhibition of human ERG expressed in CHO cells at 40 uM by patch clamp assay relative to control; type: cell-based; conditions: CHO cells that express hERG
T1 sequence (Q12809 whole entry): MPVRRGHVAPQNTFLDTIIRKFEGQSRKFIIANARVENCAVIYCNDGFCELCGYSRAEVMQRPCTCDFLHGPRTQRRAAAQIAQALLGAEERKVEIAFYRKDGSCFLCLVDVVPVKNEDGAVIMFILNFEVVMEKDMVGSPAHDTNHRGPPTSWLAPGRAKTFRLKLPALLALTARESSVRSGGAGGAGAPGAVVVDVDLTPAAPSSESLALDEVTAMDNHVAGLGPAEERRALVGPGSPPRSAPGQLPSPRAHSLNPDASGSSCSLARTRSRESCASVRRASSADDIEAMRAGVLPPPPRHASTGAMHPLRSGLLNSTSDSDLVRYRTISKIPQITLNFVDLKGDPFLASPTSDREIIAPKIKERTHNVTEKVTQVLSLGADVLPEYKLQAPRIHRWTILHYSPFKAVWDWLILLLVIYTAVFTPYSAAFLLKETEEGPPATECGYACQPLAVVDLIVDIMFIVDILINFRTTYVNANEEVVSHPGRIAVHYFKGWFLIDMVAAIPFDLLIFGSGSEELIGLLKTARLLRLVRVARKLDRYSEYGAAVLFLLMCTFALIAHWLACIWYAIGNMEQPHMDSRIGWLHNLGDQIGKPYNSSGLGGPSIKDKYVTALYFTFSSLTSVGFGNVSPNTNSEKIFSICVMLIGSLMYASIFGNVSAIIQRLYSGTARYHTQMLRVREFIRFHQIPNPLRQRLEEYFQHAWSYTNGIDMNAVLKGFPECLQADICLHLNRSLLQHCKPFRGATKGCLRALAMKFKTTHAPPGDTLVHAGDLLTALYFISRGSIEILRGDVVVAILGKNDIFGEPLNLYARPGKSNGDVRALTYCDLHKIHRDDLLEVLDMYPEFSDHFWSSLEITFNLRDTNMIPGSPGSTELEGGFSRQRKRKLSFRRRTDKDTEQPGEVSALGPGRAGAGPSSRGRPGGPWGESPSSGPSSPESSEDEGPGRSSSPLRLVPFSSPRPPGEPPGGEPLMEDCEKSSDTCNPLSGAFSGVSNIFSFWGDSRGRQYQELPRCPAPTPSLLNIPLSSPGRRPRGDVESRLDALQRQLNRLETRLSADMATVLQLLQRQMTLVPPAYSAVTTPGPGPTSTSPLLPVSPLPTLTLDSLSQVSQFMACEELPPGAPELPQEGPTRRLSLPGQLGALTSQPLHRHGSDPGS

3T3-L1 [2] = experiment: Induction of insulin-stimulated 2-NBDG uptake in TNF-alpha-induced insulin resistant mouse 3T3L1 cells preincubated for 48 hrs followed by 2-NBDG addition measured after 30 mins in presence of insulin by fluorescence assay; type: functional, cell-based
How it was run: (§1)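 Day-8 differentiated 3T3-L1 adipocytes received TNF-α (4 ng/mL) daily for 4 days. They were pretreated in triplicate for 48 h (C-PTIO 20 μM where indicated), then given 100 μM 2-NBDG at 37 °C for 30 min in the dark, with or without insulin. After KRP washes, fluorescence was read at Ex/Em 485/515 nm. Three experiments, mean ± SD.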

[3] = Metabolic stability in human liver microsomes after 0.5 hrs in presence of NADPH by HPLC analysis; type: ADME, Microsome; conditions: read-out: Stability
How it was run: (§2)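 Compound (100 mM DMSO stock) was added in triplicate to 0.1 M phosphate buffer pH 7.4 with 3.3 mM MgCl2 and human liver microsomes, then preincubated 5 min at 37 °C. NADPH (1.3 mM stock) was added and incubation continued 0, 0.5, 1, 2 or 6 h. Acetonitrile quench, then HPLC at 254 nm.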

3T3-L1 [4] = experiment: Induction of adipogenesis in mouse 3T3L1 preadipocytes assessed as increase in intracellular triglyceride level at 10 uM treated every other day up to day 14 by AdipoRed staining based confocal microscopic method; type: functional, cell-based
How it was run: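 3T3-L1 preadipocytes were grown to confluence plus 48 h. Differentiation was induced with 1.0 μM dexamethasone, 0.5 mM IBMX and 1.0 μg/mL insulin for 48 h, then insulin alone. Compound or 0.1% DMSO was added every other day to day 14. Cells were washed in KRP, stained with AdipoRed for 15 min in the dark, imaged confocally and read at Ex/Em 485/572 nm.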

hERG (KCNH2) [5] = target: T1, hERG (KCNH2); experiment: Inhibition of human ERG expressed in CHO cells at 10 uM by patch clamp assay relative to control; type: cell-based; conditions: CHO cells that express hERG
Aquaporin-2 [6] = target: T2, Aquaporin-2 (Homo sapiens, UniProt P41181); experiment: Induction of membrane translocation of biotinylated human AQP2 expressed in rat IMCD cells at 10 to 50 uM after 30 mins by Western blot analysis; type: cell-based; conditions: 0.5 h
T2 sequence (P41181 whole entry): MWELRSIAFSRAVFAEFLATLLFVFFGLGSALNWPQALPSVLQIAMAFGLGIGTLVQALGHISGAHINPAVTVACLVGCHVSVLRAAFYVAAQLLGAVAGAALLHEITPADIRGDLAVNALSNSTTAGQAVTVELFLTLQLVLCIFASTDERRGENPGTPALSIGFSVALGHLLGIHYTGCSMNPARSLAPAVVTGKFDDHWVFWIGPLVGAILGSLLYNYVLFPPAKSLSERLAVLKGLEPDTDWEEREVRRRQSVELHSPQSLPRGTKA
How it was run: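 Human AQP2-transfected primary rat IMCD cells were treated for 30 min. Surface proteins were biotinylated with sulfo-NHS-LC-biotin (3 mg/mL, 60 min, 4 °C), then cells lysed in 1% NP-40 and pulled down overnight on streptavidin beads. Biotinylated and total AQP2 (30 μg/lane) were blotted with anti-AQP2 and quantified by densitometry as the biotinylated/total ratio. Three experiments, mean ± SD.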

hERG (KCNH2) [7] = target: T1, hERG (KCNH2); experiment: Inhibition of human ERG expressed in CHO cells at 1.25 uM by patch clamp assay relative to control; type: cell-based; conditions: CHO cells that express hERG
Platelet [8] = experiment: Antiplatelet activity in platelet rich plasma (unknown origin) assessed as inhibition of ADP-induced platelet aggregation; type: functional, cell-based
[9] = Toxicity in spontaneous db/db BKS.Cg-Dock7m +/+ Leprdb/J mouse assessed as body weight gain at 27 umol/kg, po administered as daily dose via gavage treated for 18 days measured post last dose (reference value: 5.6 +/- 2.1 g); type: organism-based; conditions: in vivo, 432 h
[10] = Metabolic stability in human liver microsomes measured immediately after compound addition in presence of NADPH by HPLC analysis; type: ADME, Microsome; conditions: read-out: Stability; how it was run: as §2
hERG (KCNH2) [11] = target: T1, hERG (KCNH2); experiment: Inhibition of human ERG expressed in CHO cells at 20 uM by patch clamp assay relative to control; type: cell-based; conditions: CHO cells that express hERG
[12] = Toxicity in po dosed ICR mouse administered as single dose via gavage treated on day 1 and measured daily up to 14 days; type: organism-based; conditions: in vivo
How it was run: (§3)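 Mice of both sexes, 7 weeks old, were randomized and given one oral gavage dose on day 1. Dose levels were 500, 1000, 2000, 3000, 4000 or 5000 mg/kg, or 2000, 4000 and 5000 mg/kg, with n = 10 per group. Behaviour, health and mortality were checked daily for 14 days, and total deaths were counted on day 14. LD50 was calculated with 95% confidence limits.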

hERG (KCNH2) [13] = target: T1, hERG (KCNH2); experiment: Inhibition of human ERG expressed in CHO cells at 5 uM by patch clamp assay relative to control; type: cell-based; conditions: CHO cells that express hERG
Aquaporin-2 [14] = target: T2, Aquaporin-2; experiment: Induction of membrane translocation of biotinylated human AQP2 expressed in rat IMCD cells at 10 to 50 uM after 30 mins by FITC-staining based confocal fluorescence microscopic analysis; type: cell-based; conditions: 0.5 h
How it was run: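 Primary SD rat IMCD cells, day 5, were transfected with a human AQP2 plasmid (5 h, serum-free) and cultured 48 h. They were treated for 30 min, with 0.1% DMSO as vehicle and forskolin 100 μM as reference. Cells were fixed in paraformaldehyde, permeabilized with Triton X-100 and quenched with H2O2/methanol. They were stained with FITC-anti-AQP2 and imaged by confocal microscopy.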

[15] = target: Voltage-gated inwardly rectifying potassium channel KCNH2 (Homo sapiens, UniProt Q12809); experiment: Inhibition of human ERG expressed in CHO cells by patch clamp assay; type: cell-based
Sequence of Voltage-gated inwardly rectifying potassium channel KCNH2 (Q12809 whole entry): as the sequence (Q12809 whole entry) above

hERG (KCNH2) [16] = target: T1, hERG (KCNH2); experiment: Inhibition of human ERG expressed in CHO cells at 2.5 uM by patch clamp assay relative to control; type: cell-based; conditions: CHO cells that express hERG
L02 = experiment: Inhibition of cellular glucose output in dexamethasone-induced insulin resistant human L02 cells assessed as insulin-stimulated glucose uptake at 10 uM preincubated for 24 hrs followed by insulin stimulation measured after 24 hrs by glucose oxidase method (reference value: 4.5 +/- 0.7%); type: functional; design: scale not given: the % may be the effect or the level left
3T3-L1 [17] = experiment: Induction of insulin-stimulated 2-NBDG uptake in TNF-alpha-induced insulin resistant mouse 3T3L1 cells at 10 uM preincubated for 48 hrs followed by 2-NBDG addition measured after 30 mins in presence of insulin by fluorescence assay; type: functional, cell-based; how it was run: as §1
Platelet [18] = experiment: Antiplatelet activity in platelet rich plasma (unknown origin) assessed as inhibition of arachidonic acid-induced platelet aggregation; type: functional, cell-based
Platelet [19] = experiment: Antiplatelet activity in platelet rich plasma (unknown origin) assessed as inhibition of ADP-induced platelet aggregation at 4 mM relative to control; type: functional
[20] = Toxicity in ICR mouse assessed mouse mortality at 5000 mg/kg, po administered as single dose via gavage treated on day 1 and measured daily up to 14 days; type: organism-based; conditions: in vivo, 336 h; how it was run: as §3
Platelet [21] = experiment: Antiplatelet activity in platelet rich plasma (unknown origin) assessed as inhibition of arachidonic acid-induced platelet aggregation at 1 mM relative to control; type: functional

| Structure (SMILES) | inhibition at 40 µM (hERG (KCNH2) [1]) | EC50 (3T3-L1 [2]) | Activity (3T3-L1 [4]) | inhibition at 10 µM (hERG (KCNH2) [5]) | Activity (Aquaporin-2 [6]) | inhibition at 1.25 µM (hERG (KCNH2) [7]) | IC50 (Platelet [8]) | Activity [9] | inhibition at 20 µM (hERG (KCNH2) [11]) | LD50 at 336 h [12] | inhibition at 5 µM (hERG (KCNH2) [13]) | Activity (Aquaporin-2 [14]) | IC50 [15] | inhibition at 2.5 µM (hERG (KCNH2) [16]) | Activity (L02) | Activity (3T3-L1 [17]) | IC50 (Platelet [18]) | other results |
| --- | --- | --- | --- | --- | --- | --- | --- | --- | --- | --- | --- | --- | --- | --- | --- | --- | --- | --- |
| CCN(CC)/[N+]([O-])=N/OCOC(=O)/C=C/c1ccc(OC(=O)OCN2C(=O)SC(Cc3ccc(OCCN(C)c4ccccn4)cc3)C2=O)c(OC)c1 (centres undefined) | 39.5% | 1.08 µM | Active | 18% | Not Active | 9.06% | 2100 µM | 3.4 g | 26.2% | > 5000 mg/kg | 14.5% | Not Active | > 40 µM | 10.8% | 47.8% | Active | 700 µM | remaining at 0.5 h [3]: 94.3%; remaining at 0 h [10]: 100% |
| CN(CCOc1ccc(CC2SC(=O)NC2=O)cc1)c1ccccn1 (centres undefined) [ROSIGLITAZONE] | 57.9% | 1.72 µM | Active | 30.1% | Active | 9.38% | 5700 µM | 6.6 g | 42.5% | 2580 mg/kg | 23.3% | Active | 29.5 µM | 17.3% | 11.8% | Active | 6400 µM | inhibition at 4000 µM (Platelet [19]): 43.1%; Activity [20]: Toxic; inhibition at 1000 µM (Platelet [21]): 14.8% |
